Results: ChEMBL document CHEMBL3232705, “Discovery of isoquinolinone indole acetic acids as antagonists of chemoattractant receptor homologous molecule expressed on Th2 cells (CRTH2) for the treatment of allergic inflammatory diseases” (J Med Chem, 2014)
The source made the active and inactive calls. The calls are words filed in the database; no cut-off is given here.

What was measured:
[1] = test system: Mus musculus; test: Antiallergic activity in house dust mite-induced allergic airway disease BALB/c mouse model assessed as reduction in lymphocyte level in bronchoalveolar lavage fluid at 40 mg/kg, po after 72 hrs of HDM challenge; type: functional, organism-based; set-up: dose 40 mg/kg; conditions: Lung
Method in brief: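 BALB/c mice given house dust mite intratracheally via a catheter passed through the vocal cords. Test article 40 mg/kg orally once daily; dexamethasone 1 mg/kg ip once daily as reference. Total and differential BAL cells (eosinophils, macrophages, lymphocytes, neutrophils) counted 72 h after HDM challenge. Mean ± SEM, Mann–Whitney U test.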

[2] = Clearance in monkey at 2 mg/kg, iv; type: ADME, organism-based, Macaca mulatta; set-up: dose 2 mg/kg, route intravenous; conditions: rhesus monkey, in vivo
Method in brief: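 Single intravenous dose of 2 mg/kg and single oral dose of 10 mg/kg, given separately, in rat, dog and monkey. Clearance and half-life taken from the iv arm; Cmax from the oral arm.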

[3] = test system: Ovis aries; test: Inhibition of carbachol-induced airway hyperresponsiveness in sheep at 3 mg/kg, iv bid; type: functional, organism-based; set-up: dose 3 mg/kg
[4] = test system: Ovis aries; test: Inhibition of Ascaris-induced airway bronchoconstriction in sheep assessed as inhibition of late phase allergic airway bronchoconstriction at 1 mg/kg, iv qd for 7 days; type: functional, organism-based; set-up: dose 1 mg/kg
Method in brief: (§1)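 Sheep given 1 mg/kg iv once daily for 7 days before Ascaris suum allergen challenge. Early and late responses read as airway resistance above baseline, compared with each animal's historical untreated values. After the AHR measurement, three bronchi per sheep were lavaged for cell counts.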

[5] = molecular target: T1, Cytochrome P450 2A6 (Homo sapiens, UniProt P11509); test: Inhibition of CYP2A6 (unknown origin); type: ADME
T1 sequence (P11509 whole entry): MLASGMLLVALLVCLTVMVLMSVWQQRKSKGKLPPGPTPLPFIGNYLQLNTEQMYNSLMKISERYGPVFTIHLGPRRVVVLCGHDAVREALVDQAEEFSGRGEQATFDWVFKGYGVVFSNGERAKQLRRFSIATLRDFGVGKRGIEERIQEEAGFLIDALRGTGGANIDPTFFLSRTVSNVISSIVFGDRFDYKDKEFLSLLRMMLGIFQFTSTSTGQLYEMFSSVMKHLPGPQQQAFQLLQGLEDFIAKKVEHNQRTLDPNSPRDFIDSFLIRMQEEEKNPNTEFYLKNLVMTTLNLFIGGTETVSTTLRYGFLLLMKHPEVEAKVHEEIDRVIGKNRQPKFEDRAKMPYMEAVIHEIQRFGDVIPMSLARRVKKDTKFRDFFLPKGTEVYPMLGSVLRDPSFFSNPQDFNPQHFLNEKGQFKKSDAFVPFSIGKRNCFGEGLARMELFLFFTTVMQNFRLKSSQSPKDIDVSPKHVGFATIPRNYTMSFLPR

[6] = test system: Cavia porcellus; test: Antiallergic activity in ovalbumin-induced allergic lung inflammation Hartley guinea pig model assessed as eosinophil level in bronchoalveolar lavage fluid at 20 mg/kg, po administered 1 hr before and 6 hrs after ovalbumin challenge after 24 hrs; type: functional, organism-based; set-up: dose 20 mg/kg
Method in brief: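 Female Hartley guinea pigs (375–425 g) sensitized ip on days 1 and 5 with 100 μg OVA plus 100 mg aluminum hydroxide in PBS, then challenged on day 15 with aerosolized 0.01% OVA for 60 min. Dosed orally 1 h before and 6 h after challenge; vehicle was Tween 80 in cherry syrup. On day 16, lungs lavaged with 2 × 10 mL PBS. Total cells counted by hemocytometer; differentials from stained cytospins. Unpaired t test.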

[7] = test system: Rattus norvegicus; test: Oral bioavailability; conditions: in vivo
[8] = molecular target: T2, Prostaglandin D2 receptor 2 (Homo sapiens, UniProt Q9Y5Y4); test: Antagonist activity at human recombinant CRTh2 expressed in CHO-K1 cells by cAMP TR FRET assay; type: functional, cell-based
T2 sequence (Q9Y5Y4 whole entry): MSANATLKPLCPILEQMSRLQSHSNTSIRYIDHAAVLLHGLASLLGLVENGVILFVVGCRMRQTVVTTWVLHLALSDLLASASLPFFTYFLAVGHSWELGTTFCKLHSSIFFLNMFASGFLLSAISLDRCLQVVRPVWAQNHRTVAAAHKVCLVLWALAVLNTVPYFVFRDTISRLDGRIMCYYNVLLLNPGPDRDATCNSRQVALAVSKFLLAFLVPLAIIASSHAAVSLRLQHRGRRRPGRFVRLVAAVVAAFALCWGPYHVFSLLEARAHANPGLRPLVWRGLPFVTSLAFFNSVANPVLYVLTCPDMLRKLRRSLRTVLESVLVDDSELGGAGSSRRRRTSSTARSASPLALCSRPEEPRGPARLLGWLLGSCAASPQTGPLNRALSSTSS

[9] = molecular target: Cytochrome P450 3A4 (Homo sapiens, UniProt P08684); test: Inhibition of CYP3A4 (unknown origin); type: ADME
Sequence of Cytochrome P450 3A4 (P08684 whole entry): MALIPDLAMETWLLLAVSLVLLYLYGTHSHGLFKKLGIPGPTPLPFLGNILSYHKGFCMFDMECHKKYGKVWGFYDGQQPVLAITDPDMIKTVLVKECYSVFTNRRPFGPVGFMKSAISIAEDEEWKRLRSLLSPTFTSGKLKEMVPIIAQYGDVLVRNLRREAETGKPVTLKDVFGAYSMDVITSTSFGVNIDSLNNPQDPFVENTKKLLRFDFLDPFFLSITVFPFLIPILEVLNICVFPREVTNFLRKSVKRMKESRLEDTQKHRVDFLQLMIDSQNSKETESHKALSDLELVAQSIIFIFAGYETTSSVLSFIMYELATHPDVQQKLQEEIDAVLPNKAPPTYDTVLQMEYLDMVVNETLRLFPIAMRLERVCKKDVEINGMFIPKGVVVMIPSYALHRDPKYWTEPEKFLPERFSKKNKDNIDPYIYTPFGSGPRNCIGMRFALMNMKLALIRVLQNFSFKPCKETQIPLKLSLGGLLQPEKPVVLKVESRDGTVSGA

[10] = molecular target: T3, Thromboxane A2 receptor (Homo sapiens, UniProt P21731); test: Antagonist activity at TXA2 receptor (unknown origin) by FRET assay
T3 sequence (P21731 whole entry): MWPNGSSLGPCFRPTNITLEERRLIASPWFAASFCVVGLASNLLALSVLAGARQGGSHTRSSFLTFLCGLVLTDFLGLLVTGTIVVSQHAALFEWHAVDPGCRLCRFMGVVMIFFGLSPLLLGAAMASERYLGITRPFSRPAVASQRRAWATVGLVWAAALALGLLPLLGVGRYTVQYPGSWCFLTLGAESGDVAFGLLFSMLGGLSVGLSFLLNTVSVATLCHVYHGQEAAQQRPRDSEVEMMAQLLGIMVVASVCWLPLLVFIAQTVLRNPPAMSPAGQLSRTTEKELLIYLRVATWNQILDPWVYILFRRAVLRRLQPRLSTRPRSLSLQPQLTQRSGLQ

[11] = test system: Ovis aries; test: Inhibition of Ascaris-induced airway bronchoconstriction in sheep assessed as inhibition of early phase allergic airway bronchoconstriction at 1 mg/kg, iv qd for 7 days; type: functional, organism-based; set-up: dose 1 mg/kg; method in brief: as §1
[12] = molecular target: T4, Prostaglandin D2 receptor 2 (Mus musculus, UniProt Q9Z2J6); test: Inhibition of mouse CRTH2 receptor
T4 sequence (Q9Z2J6 whole entry): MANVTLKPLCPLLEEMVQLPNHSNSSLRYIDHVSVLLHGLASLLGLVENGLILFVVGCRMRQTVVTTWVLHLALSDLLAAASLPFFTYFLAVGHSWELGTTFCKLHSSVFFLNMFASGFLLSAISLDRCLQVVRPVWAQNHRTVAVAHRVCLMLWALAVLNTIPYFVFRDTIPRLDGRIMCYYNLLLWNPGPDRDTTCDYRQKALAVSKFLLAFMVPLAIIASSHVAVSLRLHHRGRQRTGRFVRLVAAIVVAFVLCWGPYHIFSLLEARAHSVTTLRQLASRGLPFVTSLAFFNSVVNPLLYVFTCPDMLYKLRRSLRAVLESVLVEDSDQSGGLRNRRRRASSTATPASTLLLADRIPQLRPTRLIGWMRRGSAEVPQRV

[13] = test system: Mus musculus; test: Antiallergic inflammatory activity in oxazolone induced contact hypersensitivity mouse model assessed as reduction ear swelling at 3 mg/kg, po prior to oxazolone and 7 hrs post challenge measured after 24 hrs; type: functional
Method in brief: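 Mice sensitized on the shaved abdomen with 2% oxazolone in ethanol one week before challenge. Dosed orally 1 h before the left ear was challenged with 10 μL of 2% oxazolone (ethanol on the right ear as control), then redosed 7 h after challenge. Ear thickness measured by micrometer; swelling taken as 24 h post-challenge minus pre-challenge thickness. Unpaired t test.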

For `Cc1c(-c2cn(C(C)C)c(=O)c3ccccc23)c2cc(F)ccc2n1CC(=O)O`, the inhibition [1] was “Active”, the clearance [2] was 6.1 mL/min/kg and the inhibition [3] was “Active”. For the same compound, the inhibition [4] was “Active”, the IC50 [5] was > 100000 nM and the inhibition [6] was “Active”. The bioavailability [7] was 35%, the IC50 [8] was 6 nM and the IC50 [9] was > 100000 nM. For the same compound, the IC50 [10] was > 1000 nM, the inhibition [11] was “Active” and the IC50 [12] was 4 nM. It also gave an inhibition in vivo at 3 mg/kg [13] of 50.5%.
